Measurements of several laboratories.
Compare with care: the assays were run in different laboratories.
Target: Mitogen-activated protein kinase 7 (MAPK7, Homo sapiens, UniProt Q13164)

CC(C)(C)c1nc(-c2cccc(NS(=O)(=O)c3c(F)cccc3F)c2F)c(-c2ccnc(N)n2)s1  remaining activity (enzyme activity; inhibitor; radiometric; 1 µM): 74%
CSc1cccnc1N1CCN(Cc2nc3ccccc3[nH]2)CC1  remaining binding (cell-free assay; competition with immobilised ligand; 1 µM): 100%
FC(F)(F)Oc1cccc(-c2cnc3ccc(-c4ccncc4)nn23)c1  activity vs control (enzyme activity; inhibitor; radiometric; 1 µM): 51%
COc1cc(Nc2cnc(C#N)c(O[C@H](C)CN(C)C)n2)ncc1-c1cnn(C)c1  remaining activity (enzyme activity; inhibitor; radiometric; 10 µM): 85%
Nc1ncnc2occ(-c3ccc(NC(=O)Nc4cc(C(F)(F)F)ccc4F)cc3)c12  remaining signal (cell-free assay; inhibitor; 20 µM): 1.6%
Cc1sc(C(=O)NC2COC2)cc1-n1cc(NC(=O)Nc2c(F)cccc2Cl)cn1  remaining activity (enzyme activity; inhibitor; 10 µM): 95.7%
O=C(Nc1ccc(Oc2ccc(F)cc2)cc1)N1CCc2ncccc2[C@H]1c1ccc(F)cc1  remaining binding (cell-free assay; competition with immobilised ligand; 1 µM): 96%
c1ccc(CNc2nc(N3CCOc4ccccc43)nc3c2CCCC3)cc1  inhibition (target engagement in cells; inhibitor; chemoproteomics; 20 mM): -6.4%
O=C(Nc1cnn(-c2csc(C(=O)NC3COC3)c2)c1)Nc1ccccc1Cl  remaining activity (enzyme activity; inhibitor; 5 µM): 119%
CS(=O)(=O)N1CCCC(NC(=O)[C@H](CCC2CCCCC2)NC(=O)c2ccc(CNc3ncnc4c3nnn4-c3ccccc3)cc2)C1 (stereo partly drawn)  remaining binding (cell-free assay; competition with immobilised ligand; 0.1 µM): 94%
CNc1cc(Oc2cc(C(=O)Nc3cc(N4CCN(C)CC4)cc(C(F)(F)F)c3)ccc2C)ncn1  inhibition (target engagement in cells; inhibitor; chemoproteomics; Huh-7; 1 µM): -24.1%
COc1cc(/C=C/C(=O)CC(=O)/C=C/c2ccc(O)c(OC)c2)ccc1O  activity vs control (enzyme activity; inhibitor; 1 µM): 62%
